From ChEMBL document CHEMBL1789904, “Imaging of Plasmodium liver stages to drive next-generation antimalarial drug discovery” (Science, 2011)
Where “and” joins values, the source holds several entries; their conditions need not be identical. Equal entries are not always repeated.

Tested on: Plasmodium yoelii
Experiment: NOVARTIS: Antimalarial liver stage activity measured as reduction in Plasmodium yoelii schizont area in HepG2-A16-CD81 cells by immuno-fluorescence, and median schizont size at 10uM compound concentration
Type: functional, organism-based
In short: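 Host and parasite nuclei stained with Hoechst 33342, parasites with αPyHSP70 antibody; 25 images per well by high-content imaging; median parasite (schizont) area measured by automated image analysis, ~50 schizonts per experiment, two or more independent experiments.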

[1] = Plasmodium yoelii, HepG2-A16-CD81

| SMILES | Schizont size | IC50 [1] | IC50 (hepg2-a16-cd81) |
| --- | --- | --- | --- |
| COc1cccc(NC(=O)c2ccc(NCCCN3CC(C)CC(C)C3)c([N+](=O)[O-])c2)c1 (centres undefined) | 87.57 um | 437 nM | – |
| CCCC(=O)N1CCN(c2nc(Cc3ccccc3)c3c(c2C#N)CC(C)(C)OC3)CC1 | 22.44 um | 348 nM | – |
| CC(c1nc2ccc(Cl)cc2c(=O)n1C)N1CCN(S(=O)(=O)c2cccc3ccccc23)CC1 (centres undefined) | – | 22.3 nM | – |
| CCOc1ccc(NC(=O)C(C)Sc2nc3ccccc3[nH]2)cc1 (centres undefined) | 194.87 um | > 10000 nM | – |
| CCCN[P+](CC(C)C)(NCCC)NCCC | 27.24 um | 281 nM | – |
| Oc1c(CN2CCN(Cc3ccc4cccnc4c3O)CC2)ccc2cccnc12 | 21.19 um | 96.6 nM | – |
| CCCCCC[n+]1ccccc1C=Cc1ccc(N(C)C)cc1.[I-] | 16.8 um | 55.9 nM | – |
| COc1ccc2[nH]c(SCC(=O)Nc3cccc(NC(=O)CSc4nc5cc(OC)ccc5[nH]4)n3)nc2c1 | 180.05 um | > 9290 nM | – |
| CN(C)c1ccc(-c2n(C)c3ccccc3[n+]2C)cc1.[Cl-] | 46.86 um | 175 nM | – |
| O=C1c2ccccc2C2=Nc3ccccc3SC(c3ccccc3F)C12 (centres undefined) | 28.6 um | 239 nM | – |
| CCOc1ccc(Nc2nc(NCc3ccco3)c3ccccc3n2)cc1 | 75.78 um | 105 nM | – |
| COc1ccc(NC(=O)COc2ccccc2C(C)C)c(OC)c1 | 202.59 um | > 10000 nM | – |
| O=[N+]([O-])c1cccc(C(Nc2nccs2)c2ccc3cccnc3c2O)c1 (centres undefined) | 43.42 um | 358 nM | – |
| CCOC(=O)C1=C(C)NC2=C(C(=O)C(C(=O)OCC)C(c3ccccc3OC)C2)C1c1ccc([N+](=O)[O-])cc1 (centres undefined) | 76.3 um | 335 nM | – |
| Cc1c(C#N)c2ccccc2n1CC(=O)Nc1ccc(Br)cc1 | 158.02 um | > 10000 nM | – |
| CCC1CN2CCc3cc(OC)c(OC)cc3C2CC1CC1NCCc2cc(OC)c(OC)cc21.Cl (centres undefined) | 13.78 um | 80.2 nM | – |
| CCCCCC[P+](N(CCC)CCC)(N(CCC)CCC)N(CCC)CCC | 30.27 um | 49.1 nM | – |
| CC(=O)N(C1=C(N2CCOCC2)C(=O)c2ccccc2C1=O)c1ccc(I)cc1 | 50.1 um | 602 nM | – |
| CN(C)c1oc(-c2ccc(Cl)cc2Cl)nc1[P+](c1ccccc1)(c1ccccc1)c1ccccc1.[I-] | 19.41 um | 129 nM | – |
| Cc1oc2c(c1C(=O)NCCCn1ccnc1)C(=O)c1ccccc1C2=O | 12.53 um | 119 nM | – |
| CCOC(=O)c1ccc(NCc2c(C)[nH]c3ccccc3c2=O)cc1 | 18.27 um | 137 nM | – |
| COc1cccc(-c2cncc(-c3cncc(OC)c3)n2)c1 | – | > 10000 nM | – |
| [Br-].c1ccc(-c2nn(-c3ccccc3)[n+](-c3ccccc3)n2)cc1 | 26.51 um | 107 nM | – |
| COc1ccc2nc(C)cc(Nc3ccc(Oc4ccc(Cl)c5ccccc45)c(Cl)c3)c2c1 | 22.65 um | 267 nM | – |
| Cc1cccc(NC(=S)NC2CC3CCCC(C2)N3CCc2ccccc2)c1 (centres undefined) | 67.74 um | 277 nM | – |
| CCC(C)(C)c1ccc(OCCCC[n+]2cccc(C)c2C)c(C(C)(C)CC)c1.[Br-] | 12.53 um | 45.5 nM | – |
| COc1ccc(CN2CCOc3ccc(C(C)(O)CN(C)C)cc3C2)cc1C (centres undefined) | 87.05 um | 67.5 nM | – |

| SMILES | Schizont size | IC50 [1] | IC50 (hepg2-a16-cd81) |
| --- | --- | --- | --- |
| CC(=O)N(C1=C(N2CCOCC2)C(=O)c2ccccc2C1=O)c1cccc(Cl)c1 | 43.73 um | 744 nM | – |
| O=C(Nc1ccc(-c2ccc(Cl)cc2)cc1)c1cccs1 | 31.73 um | 151 nM | – |
| COc1ccc(C2CC(=O)C3=C(C2)NC(C)=C(C(=O)OC2CCCC2)C3c2cccc(C)c2)cc1OC (centres undefined) | 66.8 um | 779 nM | – |
| O=C1C(Nc2ccc(O)cc2)=CC(=NS(=O)(=O)c2cccs2)c2ccccc21 | 12.53 um | 85.6 nM | – |
| Cc1ccc(-c2cc(C(=O)OCC(=O)c3cccc([N+](=O)[O-])c3)c3cc(C)ccc3n2)cc1 | 180.05 um | > 10000 nM | – |
| COC(=O)C1=CNC=C(C(=O)OC)C1c1cc(OC)c(OC)c(OC)c1 | 216.47 um | > 10000 nM | – |
| Cc1cc(Nc2cccc(F)c2)nc(NCc2ccccc2)n1 | 73.06 um | 1110 nM | – |
| COc1cc(OC)c(NC(=O)C2c3ccccc3C(=O)N(C)C2c2ccc(OC)c(OC)c2)cc1Cl (centres undefined) | 165.85 um | > 9130 nM | – |
| Brc1ccc(Nc2nc(NCc3ccco3)c3ccccc3n2)cc1 | 35.17 um | 163 nM | – |
| CC1(C)N=C(N)N=C(N)N1c1ccc(Cl)cc1.Cl [CHLORCYCLOGUANIL HYDROCHLORIDE] | 33.09 um | 2.56 nM | – |
| Cc1ccc(N2C(N)=NC(N)=NC2(C)C)cc1.Cl | 35.07 um | 10 nM | – |
| COc1ccc(Nc2nc(NCc3ccccc3)c3ccccc3n2)cc1 | 29.96 um | 305 nM | – |
| CCCCc1c(CCC)c(=N)c2ccccc2n1C.I | 58.14 um | 244 nM | – |
| CCC(/C=C1\Sc2ccc(OC)cc2N1CCCS(=O)(=O)O)=C\c1sc2ccc(OC)cc2[n+]1CCCS(=O)(=O)O | 18.06 um | 11.2 nM | – |
| Cc1oc2c(c1C(=O)NCC1CCCO1)C(=O)c1ccccc1C2=O (centres undefined) | 21.4 um | 189 nM | – |
| O=C1c2ccccc2C2=Nc3ccccc3SC(c3cccc(F)c3)C12 (centres undefined) | 30.06 um | 162 nM | – |
| CC1(C)N=C(N)N=C(N)N1c1ccc(Oc2ccc(Cl)cc2)c(Cl)c1.Cl | 27.76 um | 73 nM | – |
| CCCCN1C=CC=C/C1=C\c1sc2ccccc2[n+]1CC | 18.47 um | 10.9 nM | – |
| CC(C)NCC(O)Cn1c2ccc(Cl)cc2c2cc(Cl)ccc21 (centres undefined) | 88.41 um | 2970 nM | – |
| Oc1cccc(Nc2nc(NCC3CCCO3)c3ccccc3n2)c1 (centres undefined) | 74.32 um | 1040 nM | – |
| COc1ccc(C2CC(=O)C3=C(C2)NC(C)=C(C(=O)OC(C)C)C3c2cccc(C)c2)cc1OC (centres undefined) | 90.91 um | 1840 nM | – |
| Cc1ccc(CSCc2ccc(C(=O)NC3CC3)o2)cc1 | 25.36 um | 47.3 nM | – |
| CCCc1ccc(C(=O)NC(=O)c2ccccc2O)cc1 | 23.17 um | 4.18 nM | – |
| Cl.OCCNc1nc(Nc2ccc(F)cc2)nc2ccccc12 | 91.12 um | 136 nM | – |
| Cc1cc(C(=O)Nc2cnn(Cc3ccc(Cl)cc3Cl)c2)no1 | 57.82 um | 335 nM | – |
| CCCc1nc2ccc(NC(=O)c3ccccc3F)cc2c(=O)n1Cc1ccc(-c2ccccc2)cc1 | – | 1730 nM | – |
| O=c1c2c([nH]c3ccccc13)CCCCCC2 | 42.48 um | 727 nM | – |

| SMILES | Schizont size | IC50 [1] | IC50 (hepg2-a16-cd81) |
| --- | --- | --- | --- |
| C=CC[n+]1c(C=C2C=CN(C)C=C2)sc2ccccc21.[I-] | 26.72 um | 13.2 nM | – |
| CC1(C)N=C(N)N=C(N)N1c1ccc(F)cc1.Cl | 38.93 um | 18.9 nM | – |
| O=C(c1cc2nc(-c3ccccc3)cc(C(F)(F)F)n2n1)N1CCN(Cc2ccccc2)CC1 | 148.94 um | > 10000 nM | – |
| CCCc1c(C)nc2ccccc2c1O | 34.55 um | 279 nM | – |
| COc1ccccc1-n1c(C=Cc2cc(Br)ccc2O)nc2ccccc2c1=O | – | 4590 nM | – |
| Oc1c(C(Nc2ccccn2)c2cccc(Cl)c2Cl)ccc2cccnc12 (centres undefined) | 23.8 um | 402 nM | – |
| CCCCOc1ccc(N(C(C)=O)C2=C(N3CCOCC3)C(=O)c3ccccc3C2=O)cc1 | 74.84 um | 1790 nM | – |
| Cl.Fc1ccc(Nc2nc(NCc3ccco3)c3ccccc3n2)cc1 | 45.3 um | 74.9 nM | – |
| CCOC(=O)c1c(CSc2ccccc2)oc2cc(CN(C)C)c(O)c(Cl)c12 | 188.08 um | 7200 nM | – |
| COc1ccc(-c2n(C)c3ccccc3[n+]2CC(=O)OC2CC(C)CCC2C(C)C)cc1.[Cl-] (centres undefined) | 14.3 um | 156 nM | – |
| CCN(CC)c1ccc(N=Cc2ccc(Sc3nc4ccccc4s3)o2)cc1 | 152.6 um | > 10000 nM | – |
| c1ccc(-c2csc(Nc3nc4cc5c(cc4s3)OCO5)n2)nc1 | 34.44 um | 78.9 nM | – |
| CCCCCCCC[n+]1c(C)n(C)c2cc(Cl)c(Cl)cc21.[I-] | 40.39 um | 419 nM | – |
| C=CCc1c(C)nc2ccc(Br)cc2c1O | 32.46 um | 181 nM | – |
| CC1CC(N(C(=O)c2ccc(Cl)cc2Cl)c2ccccc2)c2ccccc2N1C(=O)c1ccc(Cl)cc1 (centres undefined) | 110.64 um | 3640 nM | – |
| O=[N+]([O-])c1ccc(N2CCCN(C(=S)Nc3ccc(F)cc3Br)CC2)nc1 | 120.24 um | 4620 nM | – |
| CCc1nc(N)nc(N)c1-c1ccc(Cl)cc1 [PYRIMETHAMINE] | 37.58 um | 2.15 nM | – |
| Cn1ncnc2c(=O)n(C)c(=O)nc1-2 | 12.53 um | 103 nM | – |
| CCN(CC)CCN(Cc1cc2ccc(C)cc2[nH]c1=O)C(=S)NC(C)c1ccccc1 (centres undefined) | 66.17 um | 883 nM | – |
| O=C(c1ccc([N+](=O)[O-])cc1)c1ccc(Cl)c(Cl)c1 | 109.39 um | 1640 nM | – |
| CCCCC(=O)NC(c1cccc([N+](=O)[O-])c1)c1ccc2cccnc2c1O (centres undefined) | 23.69 um | 449 nM | – |
| CCOC(=O)c1cnc2ccc(OC)cc2c1O | 30.16 um and 29.96 um | – | 135 nM and 293 nM |
| CCN1CCN(c2cc(C)c3cc(NC(=O)c4cc(OC)cc(OC)c4)ccc3n2)CC1 | 113.77 um | 3740 nM | – |
| CCCC(=O)NC(c1ccc(Cl)cc1)c1ccc2cccnc2c1O (centres undefined) | 14.09 um | 190 nM | – |
| CC(=O)N(C1=C(N(C)C)C(=O)c2ccccc2C1=O)c1ccc(F)cc1 | 23.8 um | 57.3 nM | – |
